A short description of data set [1]: folding enthalpy; higher = less favourable; fluorescence melt of hairpins on a sequencing array, two-state fit. As to conditions: sodium 0.088 M. The gist of the method:
(§1)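 Bootstrapped two-state fits yielded melting temperature and folding enthalpy for library hairpins. Cy3 fluorescence, with annealed Cy3 and quencher oligos, was imaged on a sequenced MiSeq flow cell in 50 mM Na-HEPES pH 8.0, 25 mM NaCl in 2.5 °C steps up to 60 °C, and normalised to pre-quench Cy3 and to control constructs. Four replicates were combined by inverse variance, and fitted temperatures were raised by 9.35 °C to match UV melts.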

Data set [2] in a line: melting temperature; fluorescence melt of hairpins on a sequencing array, two-state fit, raised by 9.35 °C to match UV melts. As to conditions: sodium 0.088 M. The gist of the method:
as §1

Turning to GAGCTACGAAAGTATCTC (((.(((....))).))), the folding enthalpy in data set [1] is -25.1 kcal/mol. Further, the Tm in data set [2] is 36.9 °C.
In the case of GAGCTCGCGAAAGCGCTC (((..(((....)))))), in data set [1], the folding enthalpy is -14.2 kcal/mol. Moreover, the Tm in data set [2] stood at 41.8 °C.
With GAGCTCGGAAACAAGCTC (((((.(....).))))), the folding enthalpy in data set [1] is -30 kcal/mol. In addition, the Tm in data set [2] was 43 °C.
In the case of GAGCTCGGAAACGAGCCC (.(((((....))))).), in data set [1], the folding enthalpy was -7.56 kcal/mol. In data set [2], the Tm turned out to be 59.5 °C.
For GAGCTCGGAAACGAGTTC ((.((((....)))).)) the same measures were -29.1 kcal/mol and 53 °C.
GAGCTCGGAAACGGGCTC ((((.((....)).)))): in data set [1], the folding enthalpy was -44.2 kcal/mol. For the same sequence, the Tm in data set [2] was 60.7 °C.
Regarding GAGCTGAAAAGCTC (((((....))))), in data set [1], the folding enthalpy was -27.2 kcal/mol. Besides, the Tm in data set [2] is 57.2 °C.
GAGCTGCCGAAAGGCCTC (((..(((....)))))): in data set [1], the folding enthalpy was -11.3 kcal/mol. Moreover, in data set [2], the Tm came to 32.7 °C.
For the sequence GAGCTGCGAAAGCAACTC (((.(((....))).))), in data set [1], the folding enthalpy was -31.8 kcal/mol. For the same sequence, the Tm in data set [2] came to 51.2 °C.
In the same order, the values of GAGCTGGCGAAAGCCCTC (((..(((....)))))) are -5.81 kcal/mol and 36.6 °C.
Consider GAGCTGGGAAACTAGCTC (((((.(....).))))), for which the folding enthalpy in data set [1] was -38.7 kcal/mol. Moreover, the Tm in data set [2] worked out at 52.5 °C.
Turning to GAGCTTGAAAAAGCTC ((((((....)))))), the folding enthalpy in data set [1] was -41.6 kcal/mol. The Tm in data set [2] is 58.1 °C.
In the case of GAGCTTGCGAAAGCACTC (((..(((....)))))), the folding enthalpy in data set [1] is -10.9 kcal/mol. For the same sequence, the Tm in data set [2] was 39.7 °C.
Take GAGGACGAAAGTCAGCTC ((((((....)))..))): the folding enthalpy in data set [1] is -15 kcal/mol. Further, the Tm in data set [2] came to 42 °C.
Regarding GAGGACGAAAGTCATCTC ((((((....)))..))), the folding enthalpy in data set [1] is -19.1 kcal/mol. Moreover, in data set [2], the Tm was 51.8 °C.
On to GAGGACGAAAGTCCACTC ((((((....)))..))), for which the folding enthalpy in data set [1] was -12.7 kcal/mol. Further, the Tm in data set [2] is 52.4 °C.
As to GAGGACGAAAGTCCGCTC ((((((....)))..))), the folding enthalpy in data set [1] was -12.1 kcal/mol. The Tm in data set [2] was 67.5 °C.
With GAGGACGGAAACGTCTTC ((.((((....)))).)), the folding enthalpy in data set [1] was -17.8 kcal/mol. Further, in data set [2], the Tm came to 47.3 °C.
For GAGGAGAAATCCTC (((((....))))) the same measures were -21.8 kcal/mol and 43.4 °C.
GAGGAGCGAAAGCTCTC (((.(((....)))))): the folding enthalpy in data set [1] was -9.17 kcal/mol. The Tm in data set [2] came out at 48.2 °C.
GAGGAGCGAAAGCTGCTC (((.(((....))).))): the folding enthalpy in data set [1] is -34 kcal/mol. Further, in data set [2], the Tm was 63.7 °C.
For GAGGAGGAAACTCCTC ((((((....)))))), in data set [1], the folding enthalpy is -31.2 kcal/mol. Moreover, the Tm in data set [2] amounted to 55.9 °C.
In the same order, the values of GAGGCAGGAAACTACCTC ((((.((....)).)))) are -26.9 kcal/mol and 40.3 °C.
Take GAGGCAGGAAACTGCCCC (.(((((....))))).): the folding enthalpy in data set [1] was -9.1 kcal/mol. The Tm in data set [2] was 44.2 °C.
Take GAGGCAGGAAACTGCTTC ((.((((....)))).)): the folding enthalpy in data set [1] is -18 kcal/mol. For the same sequence, the Tm in data set [2] is 47.7 °C.
Take GAGGCCCGAAAGGGCTC (((.(((....)))))): the folding enthalpy in data set [1] is -9.95 kcal/mol. For the same sequence, the Tm in data set [2] worked out at 57.9 °C.
For GAGGCCGAAAGGCAACTC ((((((....)))..))) the same measures were -14.2 kcal/mol and 46.7 °C.
As to GAGGCCGAAAGGCGCTC ((((((....))).))), in data set [1], the folding enthalpy is -13.8 kcal/mol. For the same sequence, the Tm in data set [2] amounted to 57 °C.
For the sequence GAGGCCGAAAGGCTCCTC ((((((....)))..))), the folding enthalpy in data set [1] is -10.2 kcal/mol. Besides, the Tm in data set [2] was 40.8 °C.
For GAGGCCGGAAACGGTCTC (((.(((....))).))), the folding enthalpy in data set [1] was -36 kcal/mol. Further, in data set [2], the Tm amounted to 64.8 °C.
Consider GAGGCGGCGAAAGCCCTC (((..(((....)))))), for which the folding enthalpy in data set [1] is -11 kcal/mol. In addition, the Tm in data set [2] came to 43.1 °C.
Consider GAGGCGGGAAACCACCCC (.((.((....)).)).), for which the folding enthalpy in data set [1] is -13.6 kcal/mol. In addition, the Tm in data set [2] is 27.8 °C.
On to GAGGCGGGAAACCGTCTC (((.(((....))).))), for which the folding enthalpy in data set [1] is -38.3 kcal/mol. For the same sequence, the Tm in data set [2] was determined as 56.8 °C.
GAGGCGGGAAACTGCCTC (((((.(....).))))): in data set [1], the folding enthalpy was -39.1 kcal/mol. Moreover, in data set [2], the Tm is 61.1 °C.
With GAGGCTCCGAAAGGACTC (((..(((....)))))), the folding enthalpy in data set [1] is -15.5 kcal/mol. For the same sequence, in data set [2], the Tm is 34.4 °C.
In the same order, the values of GAGGGAGGAAACTCCCTC (((((((....))))))) are -41.1 kcal/mol and 62.9 °C.

Source of the values: the array DNA melting data of Ke et al. (doi:10.1101/2024.01.08.574731).
